In the library only some 11% were active in any assay of this set; here they are far more common.
M1 antagonist = blocks the rat M1 muscarinic receptor response to acetylcholine; CHO-M1 cells, Fluo-4 calcium, ACh EC80 antagonist mode; stronger effect = lower value; B-score at 10 µM; hit rate 3.4% among 64,000; P08482;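 active means calcium fluorescence response, raw or row-and-column corrected B-score, differing from the plate sample mean either way at a set confidence level, mostly lower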
M1 agonist = activates the M1 muscarinic receptor | CHO-M1 cells, Fluo-4 calcium fluorescence, agonist mode; stronger effect = higher value | B-score at 10 µM | hit rate 3% among 64,000 | AID 626;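 active means fluorescence rise, raw or as B-score row- and column-corrected plate score, outside the 99.7% band of its plate's samples, either direction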
TNAP act mid DEA = activates human TNAP at intermediate phosphate acceptor concentration; AID 813; P05186; activation factor at 20 µM; purified TNAP, CDP-star luminescence, 100 mM DEA, 30 min; stronger effect = higher value; scale: 0 levamisole-inhibited, 1 vehicle-only enzyme; 64,000 tested, under 10 active;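 active means activation factor of at least 2 at 20 µM, relative to controls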
S1P3 agonist = S1P3 (human) receptor agonism; S1P3 NFAT-BLA reporter cells, FRET ratio; relative to 1 µM S1P, basal subtracted; activation, % at 4.5 µM; hit rate 0.1% among 60,000; AID 373;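 active means activation above the screen-wide mean plus 3 SD, cut at about 4.5% in these data, passing the limit was not always enough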
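Assay system: stable CHO line with human S1P3, Gα16, NFAT-BLA reporter; Detection: FRET β-lactamase substrate fluorescence, excitation 405 nm, 460/535 nm emission ratio, background-subtracted; Read-out: percent activation versus median 1 µM S1P response, basal-subtracted, per plate; Incubation: cells plated overnight, compound 4 h 37 °C, substrate 2 h RT.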
S1P1 ag-PAM = S1P1 (human) agonism or agonism potentiation; P21453; S1P1 CRE-bla cells, forskolin, beta-lactamase FRET, potentiator mode; S1P1 agonist co-added at EC20, 2 nM; 100% = saturating reference agonist, 0% = basal; activation, % at 9.5 µM; hit rate 0.57% among 56,000; AID 449;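 active means activation above a cutoff set at the mean activation of all tested compounds plus 3 SD, cut at about 54% in these data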;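 further: forskolin at 4 µM as EC80 and the EC20 agonist is SEW2871; 100% = SEW2871 at its EC100 plus forskolin at EC80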
Target sequence (P21453 whole entry, looked up): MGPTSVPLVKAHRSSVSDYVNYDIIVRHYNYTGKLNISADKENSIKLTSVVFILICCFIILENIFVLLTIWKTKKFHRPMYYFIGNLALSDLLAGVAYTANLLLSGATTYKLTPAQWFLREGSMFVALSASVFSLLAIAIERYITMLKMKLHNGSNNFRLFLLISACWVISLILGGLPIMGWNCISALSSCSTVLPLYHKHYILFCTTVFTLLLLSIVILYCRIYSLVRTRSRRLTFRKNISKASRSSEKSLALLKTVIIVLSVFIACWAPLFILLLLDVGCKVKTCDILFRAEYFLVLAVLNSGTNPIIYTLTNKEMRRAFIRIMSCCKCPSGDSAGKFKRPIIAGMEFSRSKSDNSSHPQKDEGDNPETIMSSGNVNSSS
D1 allo mod = allosteric modulators of human D1 dopamine receptor; B-score at 10 µM; P21728; hit rate 5.9% among 58,000; HEK293 D1, CRE-luciferase, dopamine EC30 potentiation; actives deviate in either direction;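 active means luminescence count or its row- and column-corrected plate score outside the 99.7% band of the plate's sample wells, on either side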
Starred values were filed as active, the others as inactive; · = no result shown.

SMILES	M1 antagonist	M1 agonist	TNAP act mid DEA	S1P3 agonist	S1P1 ag-PAM	D1 allo mod
CCCC(c1nnnn1Cc1ccco1)N1CCN(C(=O)c2ccco2)CC1 (stereo not given)	0.15*	-0.11	1	0	-29	-0.62
CCOC(=O)C(NC(C)=O)(Nc1cccc(F)c1)C(F)(F)F (stereo not given)	0.21	-0.013	1	-1	-9	-6.4*
Cn1c(=O)c2c(nc(N3CCNCC3)n2Cc2cccc3ccccc23)n(C)c1=O	0.15	-0.95	1	0	1	0.21
Cc1cc(C)n(-c2ccc(C(=O)Nc3ccccn3)cc2)n1	0.21	-0.8	0.9	0	-7	-4.1*
COC(=O)c1cc(Br)c(=O)n(CCN2CCOCC2)c1	0.81	-0.003	1	-1	-12	-0.15
COC(=O)c1ccccc1S(=O)(=O)N(Cc1ccco1)Cc1cc2cc(OC)ccc2[nH]c1=O	-0.19	7.7*	0.8	0	-29	-0.014
Cc1ccccc1NC(=O)NCCCN1CCN(C2CCCCC2)CC1	0.022	-0.27	0.9	-1	-13	0.37
C=CCn1c(=O)c(C#N)cc2c(=O)n3ccccc3nc21	-0.86	-0.0043	0.9	5.2*	-80	-0.2
Cn1nc(CC(=O)Nc2ccc(N3CCN(C(=O)OC(C)(C)C)CC3)cc2)c2ccccc2c1=O	-1.9	3.8	0.9	-2	84*	-0.24
Cc1cc(C(=O)CSc2nnc(-c3cccs3)o2)c(C)n1-c1ccccc1	0.86	-0.44	0.9	-1	101*	-3.6*
Nc1ccc(-c2nc3ccccc3[nH]2)cc1	0.34	0.5	1	0	-18	-3.5*
CCCc1ccc(OCc2nc(-c3ccc(NC(=O)c4ccco4)cc3)no2)cc1	0.031	-0.75	0.9	-2	94*	-2.5
CN(C)C=Nc1ccc2nn(-c3ccccc3)nc2c1	-1.2	-1.3	1	0	1	-2.5*
O=C(NCCN1CCCCCC1)c1ccc(N2CCCC2=O)cc1	2.3*	-1.1	0.9	1	-14	0.11
CCNc1nc2c(c(=O)[nH]c(=O)n2C)n1Cc1ccc(F)cc1	-1.1	-0.21	1	-1	-14	1.7
CCOC(=O)c1ccc(NC(=O)CSc2nnnn2CCCO)cc1	1.8*	0.033	0.9	-1	-16	-1.1
CCOc1cc(S(=O)(=O)N2CCN(CC)CC2)ccc1Cl	0.12	1.6	0.9	-1	-12	0.47
O=C(CC1Sc2ccccc2NC1=O)Nc1cccc(-c2nnc3n2CCCCC3)c1 (stereo not given)	-0.68	-0.0046	1.1	0	6	-0.14
CC(=O)C1=C(O)C(=O)N(Cc2ccco2)C1c1ccc(F)cc1 (stereo not given)	-0.12	-0.14	1	1	1	-2.8*
CCOc1cc(-c2ccccc2)nc(N)n1	0.72	0.61	0.9	0	-25	8.2*
Cc1ccc(N(C(C)C(=O)N2CCCCC2)S(C)(=O)=O)cc1C (stereo not given)	-0.0044	0.45	0.9	-1	13	0.23
O=c1ccccn1Cc1ccccc1F	0.42	0.89	0.9	0	-10	0.97
O=C(Cn1c(C(=O)NCCCN2CCOCC2)cc2sccc21)c1ccccc1	-1.5	-0.036	0.9	·	·	·
O=C(CN(Cc1ccc2c(c1)OCO2)C(=O)c1cnsn1)NC1CCCC1	0.38	0.83	0.9	-1	0	-0.5
Clc1ccc(-c2nnc(NC3=NCCCCC3)o2)cc1	-1.1	-0.082	0.9	0	-6	-5.8*
SMILES	M1 antagonist	M1 agonist	TNAP act mid DEA	S1P3 agonist	S1P1 ag-PAM	D1 allo mod
Cn1c(Cc2cccs2)nnc1SC/C=C/c1ccccc1	-0.77	-0.068	0.9	0	-3	0.088
O=C(CCn1c(=S)[nH]c2cc3c(cc2c1=O)OCO3)N1CCN(c2ccccn2)CC1	-0.58	0.59	0.9	·	·	0.029
COc1ccc(CCn2c(=S)[nH]c3cc(C(=O)NCc4ccco4)ccc3c2=O)cc1OC	-0.49	3*	0.9	-1	37	·
CCCCNC(=O)CCCCCNS(=O)(=O)c1ccc(OC)cc1	-0.65	0.67	0.9	1	3	-0.99
O=C(O)C1C2C=CC(C2)C1C(=O)OC1CC2CCC1C2 (stereo not given)	-0.14	-1.1	0.9	-2	-12	-4.9*
O=C(COC(=O)c1ccc(=O)n(Cc2ccccc2)n1)Nc1ccc2c(c1)OCCO2	0.34	0.32	0.9	0	0	0.16
Cc1[nH]nc2c1C(c1ccc3c(c1)OCO3)C(C#N)=C(N)O2 (stereo not given)	·	·	0.9	-1	4	·
CCOC(=O)c1oc2ccc(S(=O)(=O)N3CCC(C)CC3)cc2c1C	-0.57	-0.13	1	·	·	1.4
COc1ccc(Cn2nnnc2CN(Cc2cc3cccc(C)c3[nH]c2=O)C2CCCC2)cc1	1.1	2.2	0.9	-1	-17	-3.3*
CC1CCN(CC(O)COc2ccc(F)cc2)CC1 (stereo not given)	-0.46	-0.053	0.9	0	-23	-5.6*
COc1ccc(C2CC(c3ccc(Cl)cc3)n3nc(N)nc3N2)cc1 (stereo not given)	1.2	-0.081	1	0	-20	0.54
COc1ccc2nc(NC(=O)C3COc4ccccc4O3)sc2c1 (stereo not given)	-1.5	0.14	1	0	4	-4.8*
CCCCSc1nc2c(cc1C#N)CCC2	-0.1	0.57	0.9	-1	10	2.1
CCOc1ncccc1C(=O)OCC(=O)NCCc1ccc(OC)cc1	0.41	0.83	1	-1	-13	0.02
O=C(CN1CCC(n2nnc3cc(F)ccc32)CC1)Nc1ccccc1N1CCOCC1	-0.067	0.35	0.9	0	1	-3.1*
CC(C)(C)OC(=O)N1CCC(C(=O)N2CCC[C@H]2C(=O)O)CC1	-0.15	1.3	0.9	-1	-2	-1.5
Cc1nn(CC(N)=O)c(=O)c2ccccc12	-0.36	0.11	0.9	-1	0	·
COc1ccc(OC)c(C2/C(=C(\O)c3c(C)nc4ccccn34)C(=O)C(=O)N2CCCN(C)C)c1 (stereo not given)	2.4*	1.2	0.8	-1	-4	-0.57
CN(C)Cc1cc(CCNC(=O)c2ccc(Cl)cc2)ccc1O	·	·	0.9	0	10	-2.9*
O=C(Nc1ncc(Br)s1)C(Cc1ccccc1)n1cccc1 (stereo not given)	0.049	-0.13	0.9	-1	99*	-0.24
O=S(=O)(Cc1ccccc1)N1CCc2ccccc21	-0.19	8.3*	0.9	0	8	-0.51
N#CCc1nnc2n1-c1ccccc1CCC2	-0.17	-0.029	0.9	0	4	-0.59
CCC1Sc2ccccc2N(CC(=O)NCc2ccc3c(c2)OCO3)C1=O (stereo not given)	-1.2	3.6	0.9	0	5	-2.6*
O=C(Nc1ccc(F)c(F)c1)c1ccc(F)c(S(=O)(=O)N2CCOCC2)c1	-0.6	2.2	1	·	·	-0.5
